Active and inactive are the calls of the source. The calls are words filed in the database; no cut-off is given here.
Columns and labels:
Plasmodium falciparum [1] = test: Antiplasmodial activity against chloroquine-sensitive ring stage Plasmodium falciparum 3D7 infected in human red blood cells after 48 hrs; assay type: functional, organism-based; conditions: 3D7, 48 h
[2] = Selectivity index, ratio of IC50 for african green monkey Vero cells to IC50 for chloroquine-resistant ring stage Plasmodium falciparum W2; assay type: toxicity, cell-based; conditions: read-out: Ratio IC50
How it was run: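 Vero IC50 divided by W2 IC50. Vero: 15000 cells/well adhered overnight, then log dilutions from 30 mg/mL DMSO stock for 48 h. MTT 0.5 mg/mL final for 2 h at 37 C, formazan dissolved in 95% ethanol, A570 read against DMSO vehicle as 100% viability. W2: 48 h YOYO-1 flow-cytometric growth assay in human erythrocytes.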

Vero = test: Cytotoxicity against african green monkey Vero cells after 48 hrs by MTT assay; assay type: cell-based; conditions: Chlorocebus sabaeus
How it was run: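 Vero monkey kidney cells in DMEM with 10% FBS at 37 C, 7% CO2; seeded 15000 cells/well and adhered overnight. Log dilutions from 30 mg/mL DMSO stock, 48 h exposure. MTT at 0.5 mg/mL final for 2 h; formazan dissolved in 95% ethanol, read at 570 nm. Viability relative to DMSO-medium wells; IC50 from concentration–viability curve; doxorubicin as standard.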

Heme = test: Binding affinity to heme by UV-visible titration
How it was run: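 Hematin monomer (FPIX-OH, 10 μM) in pH 5.5 HEPES-buffered 40% DMSO v/v at 25 C, titrated with ligand from 100 μM solution until above hematin concentration. Stirred 1 min per addition; spectra 230–500 nm, Soret change at 402 nm. Absorbance dilution-corrected, nonlinear fit for Kd; Kass calculated from Kd.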

Nucleic Acid [3] = test: Binding affinity to s(GATCCTAGGATC)2-DNA by UV-visible spectrophotometry; assay type: nucleic-acid assay
Plasmodium falciparum [4] = test: Antiplasmodial activity against chloroquine and pyrimethamine-resistant ring stage Plasmodium falciparum V1/S infected in human red blood cells after 48 hrs; assay type: functional, organism-based
Plasmodium falciparum [5] = test: Antiplasmodial activity against chloroquine-sensitive, mefloquine-resistant ring stage Plasmodium falciparum D6 infected in human red blood cells after 48 hrs; assay type: functional, organism-based; conditions: D6, 48 h
Plasmodium berghei = test: Antiplasmodial activity against GFP-expressing liver stage Plasmodium berghei sporozoites infected in human Huh-7 cells at 5 uM by fluorescence activated cell sorting based method; assay type: functional, organism-based
How it was run: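 Huh7 human hepatoma cells infected with GFP-expressing P. berghei sporozoites, compound at 5 μM. Read-out by FACS: invasion as % GFP-positive cells 2 h after sporozoite addition; development as GFP fluorescence intensity of positive cells at 48 h. Cells trypsinized for 5 min at 37 C, then resuspended in 2% FCS/PBS before analysis.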

Plasmodium falciparum [6] = test: Resistance index, ratio of IC50 for chloroquine-resistant ring stage Plasmodium falciparum W2 to IC50 for chloroquine-sensitive ring stage Plasmodium falciparum 3D7; assay type: functional
How it was run: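 W2 IC50 divided by 3D7 IC50. Both were measured by 48 h YOYO-1 flow-cytometric growth assay on sorbitol-synchronised 1% ring-stage cultures in human erythrocytes at 37 C under 3% O2.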

[7] = Drug uptake in Plasmodium falciparum infected in human erythrocyte nucleus at 5 uM after 3 hrs by fluorescence microscopy; assay type: ADME, cell-based
How it was run: (§1)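 Human erythrocyte P. falciparum culture at 1.9% parasitemia, given 5 μM compound or DMSO solvent control for 3 h at room temperature in the dark. Washed gently with PBS, placed on poly-Lys-coated coverslips and imaged directly by phase contrast and fluorescence microscopy, 100× oil objective.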

[8] = Drug uptake in Plasmodium falciparum infected in human erythrocyte food vacuoles at 5 uM after 3 hrs by fluorescence microscopy; assay type: ADME, cell-based; how it was run: as §1
[9] = Inhibition of Plasmodium falciparum falcipain 3
[10] = Inhibition of Plasmodium falciparum falcipain 2
Nucleic Acid [11] = test: Binding affinity to s(GATCCTAGGATC)2-DNA by fluorescence spectroscopy; assay type: nucleic-acid assay
How it was run: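 Buffer 0.01 M phosphate pH 7.4, 0.1 M NaCl, 25.0 C, 1 cm quartz cuvettes. Fluorescence: excitation 339 nm, emission 450–500 nm. Dilution-corrected intensity change fitted to single-site binding for Kd; Kass taken as 1/Kd.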

Nucleic Acid [12] = test: Binding affinity to DNA assessed as quenching fluorescence intensity by UV-visible spectrophotometry; assay type: nucleic-acid assay
[13] = Inhibition of hematin assessed as quenching fluorescence intensity at 1:1 drug-hematin ratio by UV-visible titration; assay type: functional; conditions: dose or concentration not given here

C[n+]1c2ccccc2cc2[n-]c3ccccc3c21.Cl [CRYPTOLEPINE HYDROCHLORIDE]
IC50 (Plasmodium falciparum [1]): 424 nM
selectivity ratio [2]: 1.4
IC50 (Vero): 1050 nM
Ka (Heme): 0.045 ×10⁶ /M
Ka (Nucleic Acid [3]): 0.25 ×10⁶ /M
IC50 (Plasmodium falciparum [4]): 259 nM
IC50 (Plasmodium falciparum [5]): 222 nM
Activity (Plasmodium berghei): inactive
Ratio IC50 (Plasmodium falciparum [6]): 2.9
Drug uptake [7]: Active
Drug uptake [8]: Active
IC50 [9]: > 50000 nM
IC50 [10]: 38000 nM

C[n+]1c2ccccc2c(NC2CCNCC2)c2[nH]c3ccccc3c21.[Cl-]
Ka (Nucleic Acid [11]): 0.74 ×10⁶ /M
IC50 (Plasmodium falciparum [1]): 23 nM
selectivity ratio [2]: 1410
Activity (Nucleic Acid [12]): 20%
IC50 (Vero): 62000 nM
Ka (Heme): 0.154 ×10⁶ /M
IC50 (Plasmodium falciparum [4]): 60 nM
inhibition [13]: 60%
IC50 (Plasmodium falciparum [5]): 59 nM
Activity (Plasmodium berghei): inactive
Ratio IC50 (Plasmodium falciparum [6]): 0.7
Drug uptake [7]: Active
Drug uptake [8]: Active
IC50 [9]: 7900 nM
IC50 [10]: 6390 nM

Reference: ChEMBL document CHEMBL1671820, “Incorporation of basic side chains into cryptolepine scaffold: structure-antimalarial activity relationships and mechanistic studies” (J Med Chem, 2011)
